Experiments:
[1] = target: T1, Estrogen receptor (Homo sapiens) (UniProt P03372); test: Induction of ERalpha degradation in human CAMA1 cells assessed as decrease in ER-alpha level at 0.1 uM by Western blot analysis relative to fulvestrant; format: cell-based; set-up: scale not given: the % may be the effect or the level left; conditions: CAMA-1
T1 sequence (whole entry): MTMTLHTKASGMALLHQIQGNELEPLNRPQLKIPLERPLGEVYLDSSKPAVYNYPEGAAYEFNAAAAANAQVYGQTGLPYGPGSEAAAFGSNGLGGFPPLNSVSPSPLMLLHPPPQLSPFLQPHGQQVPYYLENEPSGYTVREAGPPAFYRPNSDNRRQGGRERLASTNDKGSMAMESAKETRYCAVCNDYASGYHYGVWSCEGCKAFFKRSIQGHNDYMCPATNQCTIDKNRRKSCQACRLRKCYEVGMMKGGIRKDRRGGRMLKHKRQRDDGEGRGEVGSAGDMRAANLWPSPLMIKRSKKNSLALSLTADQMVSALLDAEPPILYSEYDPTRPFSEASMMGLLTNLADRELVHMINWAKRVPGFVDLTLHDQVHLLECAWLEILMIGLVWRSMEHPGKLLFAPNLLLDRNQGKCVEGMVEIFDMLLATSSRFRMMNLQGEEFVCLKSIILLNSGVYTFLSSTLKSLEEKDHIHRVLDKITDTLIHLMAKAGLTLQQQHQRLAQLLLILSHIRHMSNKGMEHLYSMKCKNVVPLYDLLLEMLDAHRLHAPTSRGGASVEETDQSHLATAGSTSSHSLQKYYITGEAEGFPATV
Procedure, shortened: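 Western blot for ERα in MCF-7 and CAMA-1 cells after treatment at 0.1 µM. ER level is expressed as % degradation relative to fulvestrant, from a single experiment (n = 1).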

[2] = target: T1, Estrogen receptor (Homo sapiens); test: Induction of ERalpha degradation in human MCF7 cells assessed as decrease in ER-alpha level at 0.1 uM by Western blot analysis relative to fulvestrant; format: cell-based; set-up: scale not given: the % may be the effect or the level left
[3] = Intrinsic clearance in rat hepatocytes assessed per million cells; format: ADME, cell-based, Hepatocyte; conditions: read-out: CLH
Procedure, shortened: (§1)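 Hepatocyte intrinsic clearance measured from DMSO stock in isolated hepatocytes diluted to 1x10⁶ cells/mL; rate expressed as µl/min/10⁶ cells.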

[4] = Fraction unbound in human plasma by equilibrium dialysis method; format: ADME, cell-free
Procedure, shortened: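 Fraction unbound measured from DMSO stock by equilibrium dialysis in 10% human plasma.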

[5] = target: T1, Estrogen receptor (Homo sapiens); test: Induction of ERalpha degradation in human MCF7 cells assessed as maximum degradation incubated for 18 to 24 hrs by Alexa fluor 488/Hoechst staining based immunofluorescence imaging analysis relative to fulvestrant; format: cell-based; conditions: time lower […], time upper […]
[6] = target: T2, Estrogen receptor (Homo sapiens, UniProt P03372); test: Induction of ERalpha degradation in human MCF7 cells assessed as decrease in ER-alpha level incubated for 18 to 24 hrs by Alexa fluor 488/Hoechst staining based immunofluorescence imaging analysis; format: cell-based
T2 sequence (P03372 whole entry): T1 sequence (whole entry)
Procedure, shortened: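 ER degradation in MCF-7 cells via cellular degradation assay; n ≥ 2, degradation also expressed as %Dmax relative to fulvestrant.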

[7] = target: T2, Estrogen receptor; test: Displacement of fluormone ES2 green reagent from human GST-tagged ERalpha LBD (282 to 595 residues) expressed in baculovirus infected insect cells incubated for 1 hrs by TR-FRET Lanthascreen assay
[8] = Intrinsic clearance in human hepatocytes assessed per million cells; format: ADME, cell-based, Hepatocyte; conditions: read-out: CLH; procedure, shortened: as §1
[9] = Lipophilicity, log D of the compound in buffer and octanol at pH 7.4 by shake flask method; format: physicochemical
Procedure, shortened: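 logD at pH 7.4 by shake flask, buffer/octanol volume ratio 100:1.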

Structure (SMILES) | Activity [1] [%] | Activity [2] [%] | hepatocyte CLint [3] [µL/min/1e6 cells] | fraction unbound [4] | Emax [5] [%] | IC50 [6] [nM] | IC50 [7] [nM] | hepatocyte CLint [8] [µL/min/1e6 cells] | logD [9]
C[C@@H]1Cc2c(ccc3[nH]ncc23)[C@@H](c2ccc(NC3CN(CCCF)C3)cn2)N1CC(F)(F)CO | 105 | 104 | 16 | 0.64 | 99 | 0.501 | 6.31 |  | 
CC(C)CN1[C@H](c2c(F)cc(OCCN3CC(CF)C3)cc2F)c2ccc3[nH]ncc3c2C[C@H]1C |  |  | 74 | 0.004 | 99 | 0.2 | 0.794 | 9 | 4.6
COc1cc(OCCN2CC(CF)C2)ccc1[C@@H]1c2ccc3[nH]ncc3c2C[C@@H](C)N1CC(C)C | 74 | 94 | 9 | 0.52 | 98 |  | 7.94 | 3 | 
C[C@@H]1Cc2c(ccc3[nH]ncc23)[C@@H](c2ccc(NC3CN(CCCF)C3)cn2)N1CC(C)(F)F |  |  | 49 | 0.24 |  |  |  |  | 
C[C@@H]1Cc2c(ccc3[nH]ncc23)[C@@H](c2ccc(NC3(C)CN(CCCF)C3)cn2)N1CC(F)(F)F |  |  | 35 |  | 82 | 3.16 | 7.94 |  | 3.2
COc1cc(OC2CN(CCCF)C2)ccc1[C@@H]1c2ccc3[nH]ncc3c2C[C@@H](C)N1CC1(F)CC1 | 90 | 90 | 16 | 0.11 | 97 |  | 7.94 |  | 
C[C@@H]1Cc2c(ccc3[nH]ncc23)[C@@H](c2ccc(NC3CN(CCCF)C3)cn2)N1CC(F)F |  |  | 22 | 0.4 | 99 | 0.316 | 3.98 |  | 2.4
CC1(C)Cc2c(ccc3[nH]ncc23)[C@@H](c2ccc(NC3CN(CCCF)C3)cn2)N1CC(F)F |  |  | 270 | 0.22 | 98 | 0.794 | 3.16 |  | 
C[C@@H]1Cc2c(ccc3[nH]ncc23)[C@@H](c2ccc(O[C@H]3CCN(CCCF)C3)cn2)N1CC(F)(F)F |  |  | 44 | 0.15 | 98 | 0.398 | 2 |  | 3.2
COc1cc(OCCNCCCF)ccc1[C@@H]1c2ccc3[nH]ncc3c2C[C@@H](C)N1CC1(F)CC1 |  |  | 9 | 0.18 | 82 |  |  |  | 2.4
COc1cc(OCCN2CC(CF)C2)ccc1[C@@H]1c2ccc3[nH]ncc3c2C[C@@H](C)N1CC1(F)CC1 | 88 | 79 | 20 | 0.21 | 96 | 0.126 |  | 7 | 
C[C@@H]1Cc2c(ccc3[nH]ncc23)[C@@H](c2ccc(N(C)C3CN(CCCF)C3)cn2)N1CC(F)(F)F | 82 | 85 | 20 | 0.15 | 98 | 0.2 | 2 |  | 
COc1cc(NC2CN(CCCF)C2)ccc1[C@@H]1c2ccc3[nH]ncc3c2C[C@@H](C)N1CC(F)F | 100 | 99 | 14 | 0.12 | 99 | 0.1 | 2 |  | 3.2
C[C@@H]1Cc2c(ccc3[nH]ncc23)[C@@H](c2ccc(OCCN3CC(CF)C3)cn2)N1CC1(F)CC1 | 87 | 75 | 38 | 0.34 | 98 | 0.398 | 1.26 | 8 | 
COc1cc(OCCN2CC(CF)C2)ccc1[C@@H]1c2ccc3[nH]ncc3c2C[C@@H](C)N1CC1(F)COC1 | 75 | 79 | 42 | 0.25 | 95 | 0.251 | 3.98 |  | 2.7
COc1cc(NC2CN(CCCF)C2)ccc1[C@@H]1c2ccc3[nH]ncc3c2C[C@@H](C)N1CC(F)(F)F | 110 | 95 | 12 | 0.06 | 98 | 0.0631 | 5.01 |  | 
CC(C)CN1[C@H](c2ccc(OCCN3CC(CF)C3)cn2)c2ccc3[nH]ncc3c2C[C@H]1C |  |  | 41 | 0.19 | 99 | 0.398 | 10 | 8 | 3.2
C[C@@H]1Cc2c(ccc3[nH]ncc23)[C@@H](c2ccc(NC3CN(CCCF)C3)cn2)N1CC1(F)CC1 | 102 | 90 | 24 | 0.26 | 96 | 0.631 | 6.31 |  | 
COc1cc(NC2CN(CCCF)C2)ccc1[C@@H]1c2ccc3[nH]ncc3c2C[C@@H](C)N1CC(C)(C)F | 89 | 86 | 8 | 0.14 | 96 | 0.2 | 6.31 |  | 
CC(C)CN1[C@H](c2ccc(OCCN3CC(CF)C3)cc2)c2ccc3[nH]ncc3c2C[C@H]1C |  |  | 66 | 0.11 | 99 | 0.158 | 2 | 8 | 3.4
C[C@@H]1Cc2c(ccc3[nH]ncc23)[C@@H](c2ccc(NC3CN(CCCF)C3)cn2)N1CC(C)(C)F |  |  | 26 | 0.1 | 96 |  |  |  | 
COc1cc(NC2CN(CCCF)C2)ccc1[C@@H]1c2ccc3[nH]ncc3c2C[C@@H](C)N1CC(C)(F)F | 101 | 80 | 15 | 0.043 | 98 | 0.0398 | 2.51 |  | 
C[C@@H]1Cc2c(ccc3[nH]ncc23)[C@@H](c2ccc(NCCNCCCF)cn2)N1CC1(F)CC1 |  |  | 22 |  | 93 | 1 | 10 |  | 2
C[C@@H]1Cc2c(ccc3[nH]ncc23)[C@@H](c2ccc(N(C)[C@H]3CCN(CCCF)C3)cn2)N1CC(F)(F)F |  |  | 34 | 0.057 | 87 | 0.794 | 39.8 |  | 3.5
C[C@@H]1Cc2c(ccc3[nH]ncc23)[C@@H](c2ccc(OCCN3CC(CF)C3)cn2)N1CC(F)F | 88 | 97 | 36 | 0.49 | 98 | 0.501 | 2.51 | 5 | 
C[C@@H]1Cc2c(ccc3[nH]ncc23)[C@@H](c2ccc(NCCNCCCF)cn2)N1CC(F)(F)F |  |  | 22 | 0.16 | 94 | 0.631 | 5.01 |  | 2.7
COc1cc(OCCN2CC(CF)C2)ccc1[C@@H]1c2ccc3[nH]ncc3c2C[C@@H](C)N1CC(C)(C)F | 74 | 69 | 28 | 0.065 | 95 |  | 3.16 | 12 | 3.6
C[C@@H]1Cc2c(ccc3[nH]ncc23)[C@@H](c2c(F)cc(OCCN3CC(CF)C3)cc2F)N1CC(C)(C)F | 66 | 84 | 88 | 0.008 |  | 0.126 | 1 | 8 | 4.4
COc1cc(NC2CN(CCCF)C2)ccc1[C@@H]1c2ccc3[nH]ncc3c2C[C@@H](C)N1CC(F)(F)CO |  |  | 20 | 0.23 | 98 | 0.2 | 5.01 |  | 
CC1(C)Cc2c(ccc3[nH]ncc23)[C@@H](c2ccc(NC3CN(CCCF)C3)cn2)N1CC(F)(F)F |  |  | 296 | 0.14 | 95 |  |  |  | 

— ChEMBL document CHEMBL4673245, “Discovery of AZD9833, a Potent and Orally Bioavailable Selective Estrogen Receptor Degrader and Antagonist” (J Med Chem, 2020)
